# Source: PubChem (several laboratories)
# Compounds with a hit are over-represented: about 1.9% of the library has one in this group of screens.
# FGF22 binding = binders of human FGF22 protein, primary screen, FGF22 synaptogenesis inhibitor project, biophysical, thermal shift, single point | Fibroblast growth factor 22 (Homo sapiens), Q9HCT0 | recombinant FGF22 thermal shift, SYPRO orange fluorescence; percent of sucrose octasulfate shift, DMSO zero | activity (Tm shift, normalised), % at 9.99 µM | actives 1.5% (n = 340,000);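 active = mean Tm shift, scaled 0 neutral to 100 positive control, at about 1.3% or above, every replicate too, limit read from the data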
# ASAP1 GAP inh = inhibitors of human ASAP1 ArfGAP activity, primary screen, biochemical, fluorescence polarization. ASAP1-stimulated ARF1 GTP hydrolysis, GDP FP detection. Arf-GAP with SH3 domain, ANK repeat and PH domain-containing protein 1 (Homo sapiens), …. inhibition, % at 16.5 µM. actives 0.19% (n = 360,000); in the data active = inhibition above about 25%;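 also: 0% = vehicle with enzyme and substrate and 100% = no enzyme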
# Efflux pump mplx = inhibitors of Candida efflux pumps in yeast, primary screen, S. cerevisiae, Nile Red, multiplex; S. cerevisiae Candida pump triplex; inhibition, % at 10 µM; actives 0.44% (n = 330,000); AID 485275, 2010;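 active = plate passing quality check with inhibition over a set limit, or well fluorescence over plate mean plus 4 SD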;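 also: Nile Red retained in pooled yeast measured as flow cytometry median fluorescence; 0% = buffer negative control and 100% = Enniatin B positive control; higher means more Nile Red kept so more efflux inhibition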
# ARFGAP1 inhibitor = inhibitors of rat ARFGAP1 GAP activity, primary screen, biochemical, fluorescence polarization, GDP tracer; ADP-ribosylation factor GTPase-activating protein 1 (Rattus norvegicus), Q62848; Arfgap1-stimulated ARF1 GTP hydrolysis, GDP FP detection; inhibition, % at 16.5 µM; actives 0.26% (n = 360,000);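 active = inhibition above a per-plate limit, mean inhibition of low control wells plus 3 SD, cut at about 25% in these data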;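 also: 0% = DMSO wells with enzyme and 100% = wells lacking Arfgap1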
# Target sequence (Q62848 1-136 limits assumed): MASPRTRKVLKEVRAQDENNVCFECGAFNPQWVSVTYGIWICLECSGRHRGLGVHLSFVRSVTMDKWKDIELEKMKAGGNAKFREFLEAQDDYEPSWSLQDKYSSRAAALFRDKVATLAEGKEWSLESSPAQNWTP
#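 System: truncated rat Arfgap1 GAP domain / Medium: HEPES-based buffer, pH 7.5 / Also added: N-terminally truncated human ARF1-GTP substrate / Incubation: enzyme reaction 120 min at 25 °C after 20 min preincubation / Measured by: FP of antibody-bound GDP Alexa 633 tracer, ex 620/em 688 nm / Replicates: singlicate, each compound tested once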
# Rtt109 Vps75 = inhibitors of C. albicans Rtt109/Vps75 HAT, primary screen, biochemical, ThioGlo CoA-SH fluorescence, plate reader. AID 540336, 2011. purified Rtt109/Vps75, 4 h. Histone acetyltransferase RTT109 (Candida albicans (strain SC5314 / ATCC MYA-2876)), …. inhibition, % at 34.9 µM. actives 0.16% (n = 330,000);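 active = inhibition of at least 50% in every replicate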
# Target sequence (Q5AAJ8 whole entry, looked up): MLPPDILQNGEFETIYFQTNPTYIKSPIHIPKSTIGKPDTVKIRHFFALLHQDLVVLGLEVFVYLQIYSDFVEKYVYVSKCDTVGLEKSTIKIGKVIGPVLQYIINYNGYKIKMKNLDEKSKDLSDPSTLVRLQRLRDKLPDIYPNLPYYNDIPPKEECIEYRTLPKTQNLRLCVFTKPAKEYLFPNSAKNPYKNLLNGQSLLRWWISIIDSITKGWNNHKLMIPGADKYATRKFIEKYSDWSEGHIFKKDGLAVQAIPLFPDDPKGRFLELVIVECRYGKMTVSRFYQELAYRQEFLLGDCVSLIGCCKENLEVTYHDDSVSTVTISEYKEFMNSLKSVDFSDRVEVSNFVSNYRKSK
# Yeast cmpd fluor = counter-screen for efflux pump inhibitors: compound fluorescence | shares compounds with Efflux pump mplx | S. cerevisiae AD/pABC3, flow cytometry | fluorescence ratio to DMSO, % at 10 µM | actives 4% (n = 1,700) | AID 588517;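 active = fluorescence ratio to DMSO above its plate's cutoff, the plate mean ratio plus 5 SD, cut at about 210% in these data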;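 also: unstained yeast with no Nile Red so the signal is compound autofluorescence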
# CaMdr1 efflux inh = inhibitors of Candida albicans Mdr1 efflux, confirmation, flow cytometry, singleplex, Cherry Pick1 set. shares compounds with Efflux pump mplx. inhibition, % at 10 µM. actives 1% (n = 1,700). S. cerevisiae AD/CaMDR1, Nile Red efflux; in the data active = inhibition above about 26%;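 also: 0% = DMSO vehicle and 100% = reference inhibitor; higher means more Nile Red retained so more efflux inhibition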
# Cdr2 pump inh = inhibitors of Candida albicans Cdr2 efflux pump, confirmation, S. cerevisiae AD/CaCDR2, flow cytometry, cherry pick 1, singleplex | shares compounds with Efflux pump mplx | Nile Red retention | Nile Red retention ratio vs DMSO, % at 10 µM | actives 4% (n = 1,700); in the data active = Nile Red retention ratio vs DMSO above about 190%;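 also: higher ratio means more blocking of Cdr2 efflux of the dye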
# CaCdr1 efflux inh = inhibitors of Candida albicans Cdr1 efflux pump, confirmation, S. cerevisiae AD/CaCDR1, flow cytometry, cherry pick 1, singleplex; shares compounds with Efflux pump mplx; Nile Red efflux; inhibition, % at 10 µM; actives 1% (n = 1,700); AID 588522, 2011;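 active = inhibition above the screen-wide mean plus twice its standard deviation, cut at about 32% in these data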
# * = called active by the depositor; . = not tested or not shown.
SMILES,FGF22 binding,ASAP1 GAP inh,Efflux pump mplx,ARFGAP1 inhibitor,Rtt109 Vps75,Yeast cmpd fluor,CaMdr1 efflux inh,Cdr2 pump inh,CaCdr1 efflux inh
COc1ccc(-c2cc(N3C(=O)Nc4ccccc4N3O)n[nH]2)cc1,.,-12,6.5*,6,10,98,0,100,0
O=C(NC1CCCC1)C(c1ccc(F)cc1)N(C(=O)c1csnn1)c1ccccc1F (stereo unspecified),0,-10,0,8,-7,.,.,.,.
COc1ccc(S(=O)(=O)N2CCN(C(=S)NCCc3ccccc3)CC2)cc1,0,13,0,9,15,.,.,.,.
C[C@H]1CN([C@@H](C)CO)C(=O)c2cc(NC(=O)Nc3cccc4ccccc34)ccc2O[C@@H]1CN(C)Cc1ccc(-c2ccccc2)cc1,-1,16,1.8*,7,-27,97,0,188*,0
CCS(=O)(=O)N[C@H]1CC[C@H](CC(=O)Nc2ccc(-c3ccccc3)cc2)O[C@H]1CO,0,.,.,.,.,.,.,.,.
Cc1ccc(S(=O)(=O)N(C)C[C@H]2Oc3c(NC(=O)Nc4cccc5ccccc45)cccc3C(=O)N([C@@H](C)CO)C[C@@H]2C)cc1,-1,1,1,-2,7,109,1,110,2
O=C(Nc1cc(F)cc(F)c1)c1ccc(NCCc2ccccc2)c([N+](=O)[O-])c1,.,8,13*,6,-3,101,0,102,0
CC(O)(C(=O)c1ccccc1)c1ccccc1 (stereo unspecified),0,7,.,-11,.,.,.,.,.
O=c1[nH]c(S)c(/C=C2\C=Nc3ccccc32)s1,0,-3,0.5*,2,.,84,0,97,0
O=C(COC(=O)c1c(Cl)cccc1Cl)NCC1CCCO1 (stereo unspecified),0,-7,9.0*,-3,0,111,0,119,0
Cc1ccc(OCC(=O)N/N=C2/SCC(=O)N2Cc2ccccc2)cc1,0,-10,0,-2,-5,.,.,.,.
O=C(NC1CCCCC1)c1cc2ccccc2cc1O,0,4,1.1*,-2,20,99,0,108,0
CCCn1c(SCC(=O)Nc2cc(C)on2)nc2c1c(=O)n(C)c(=O)n2C,.,8,0,-5,-2,.,.,.,.
O=c1c2ccccc2[nH]c(=S)n1CCN1CCc2ccccc2C1,0,12,0.8*,6,-2,99,0,107,0
CC1CCCCC12NC(=O)N(CC(=O)NC1CCCc3ccccc31)C2=O (stereo unspecified),0,12,0.9*,-2,-15,99,0,101,0
Oc1ccc(Br)cc1C=Nc1ccc2c3c(cccc13)CC2,-1,-6,3.1*,-1,5,102,0,116,0
N=C(N)SCC1=CCS(=O)(=O)C1,0,-6,0.8*,-3,-1,101,0,96,0
COc1cc(/C=C2/SC(=S)N(CC(=O)NC(C)(C)C)C2=O)cc(OC)c1OC,.,8,0,7,-5,.,.,.,.
O=C(NC1CCCC1)C(c1ccncc1)N(C(=O)c1ccco1)c1ccccc1 (stereo unspecified),0,0,0.6*,-16,-4,98,0,108,0
COc1ccc(NC(=O)C2CCCN(S(=O)(=O)c3ccccc3)C2)c(OC)c1 (stereo unspecified),0,9,0,13,-1,.,.,.,.
NS(=O)(=O)c1ccc(NC(=S)N2CCN(c3ccccc3)CC2)cc1,.,1,3.6*,-5,1,104,0,99,0
CCN1C(=O)C(CC(=O)Nc2ccc(OC)cc2)N(CCc2ccccc2)C1=S (stereo unspecified),-1,11,0,-10,27,.,.,.,.
O=C1CC2(CCN(C(=O)c3cccc([N+](=O)[O-])c3)CC2)Oc2ccccc21,0,8,0,0,-6,.,.,.,.
COc1ccc(C2=C(Nc3ccccc3)c3ccccc3C2=O)cc1,0,-4,0,0,-5,.,.,.,.
O=C(CN1CCN(C(=O)N2CCOCC2)CC1)Nc1ccc(Br)cc1,.,6,17*,2,-7,98,0,103,0
SMILES,FGF22 binding,ASAP1 GAP inh,Efflux pump mplx,ARFGAP1 inhibitor,Rtt109 Vps75,Yeast cmpd fluor,CaMdr1 efflux inh,Cdr2 pump inh,CaCdr1 efflux inh
CC(=Nc1ccccc1)C1=C(O)CSC1=O,.,-7,0,-1,-3,.,.,.,.
C/C(N)=C(/C#N)C(=O)CSc1nnc(-c2ccccc2)n1C,0,4,0,3,8,.,.,.,.
COc1ccc(C(=O)OCC(=O)NCCN2C(=O)CSC2=O)cc1,0,3,0,2,1,108,0,91,0
C[C@@H]1CCCCO[C@@H](CN(C)S(C)(=O)=O)[C@@H](C)CN([C@H](C)CO)C(=O)c2cc(NC(=O)NC3CCCCC3)ccc2O1,0,.,.,.,.,.,.,.,.
CCC(=O)N1CCN(c2ccc(Cl)cc2NC(=O)c2ccc3c(c2)OCCO3)CC1,.,2,0.8*,-2,12,104,0,98,0
O=S(=O)(NCCc1cn2ccccc2n1)c1ccc(F)c(C(F)(F)F)c1,0,1,0.5*,14,-6,102,0,116,0
CN(C)S(=O)(=O)c1cccc(NC(=O)COc2ccccc2C(=O)Nc2ccccc2)c1,0,6,.,0,.,.,.,.,.
CCCc1nn2c(N)c(/C=C3\C=Nc4ccccc43)c(=O)nc2s1,0,-2,1,-5,1,.,.,.,.
